Measured values as given in ChEMBL document CHEMBL4130543, “Bacilotetrins A and B, Anti-Staphylococcal Cyclic-Lipotetrapeptides from a Marine-Derived Bacillus subtilis” (J Nat Prod, 2017).
≈ marks a conversion by molar mass, not a printed value. Calls of active or inactive are those of the source. The calls are words filed in the database; no cut-off is given here.

Legend:
[1] = system: Staphylococcus aureus; experiment: Antibacterial activity against methicillin-resistant Staphylococcus aureus RN4220 after 24 hrs by MTT dye based broth microdilution method; assay type: functional
[2] = system: Staphylococcus aureus; experiment: Antibacterial activity against methicillin-resistant Staphylococcus aureus isolate EMRSA-15 after 24 hrs by MTT dye based broth microdilution method; assay type: functional
[3] = Cytotoxicity against human hepatic cancer cells at 3 to 30 ug/ml after 48 hrs by SRB assay; assay type: cell-based
Outline: (§1)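 Cells plated in 96-well format with test samples at 30, 10 and 3 μg/mL for 48 h. Adherent cells fixed in 50% (wt/vol) trichloroacetic acid, stained 60 min with 0.4% sulforhodamine B in 1% acetic acid, bound dye dissolved in 10 mM Tris base, absorbance read at 510 nm.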

[4] = system: Staphylococcus aureus; experiment: Antibacterial activity against […] after 24 hrs by MTT dye based broth microdilution method; assay type: functional; conditions: ATCC 25923, 24 h
[5] = system: Staphylococcus aureus; experiment: Antibacterial activity against methicillin-resistant Staphylococcus aureus SA1199B after 24 hrs by MTT dye based broth microdilution method; assay type: functional
[6] = system: Staphylococcus aureus; experiment: Antibacterial activity against methicillin-resistant Staphylococcus aureus isolate XU2120 after 24 hrs by MTT dye based broth microdilution method; assay type: functional; conditions: isolate XU2120, 24 h
[7] = system: Prostatic carcinoma cell; experiment: Cytotoxicity against human prostate cancer cells at 3 to 30 ug/ml after 48 hrs by SRB assay; assay type: cell-based; outline: as §1

| SMILES | MIC ([1]; RN4220, 24 h) [µg/mL] | MIC [2] | Activity [3] | MIC [4] [µg/mL] | MIC [5] [µg/mL] | MIC [6] [µg/mL] | Activity [7] | MIC [1] | MIC ([2]; isolate EMRSA-15, 24 h) [µg/mL] |
| --- | --- | --- | --- | --- | --- | --- | --- | --- | --- |
| CCC(C)CCCCCCC[C@@H]1CC(=O)N[C@@H](CC(C)C)C(=O)N[C@@H](CC(C)C)C(=O)N[C@@H](CC(C)C)C(=O)N[C@@H](CCC(=O)O)C(=O)O1 (some centres undefined) | 32 (≈ 46 µM) | inactive | Non-Toxic | 8 (≈ 11.5 µM) | 8 (≈ 11.5 µM) | 16 (≈ 23 µM) | Non-Toxic | – | – |
| CCC(C)CC(C)CCCCC[C@@H]1CC(=O)N[C@@H](CC(C)C)C(=O)N[C@@H](CC(C)C)C(=O)N[C@@H](CC(C)C)C(=O)N[C@@H](CCC(=O)O)C(=O)O1 (some centres undefined) | – | inactive | Non-Toxic | 16 (≈ 22.6 µM) | 32 (≈ 45.1 µM) | 16 (≈ 22.6 µM) | Non-Toxic | inactive | – |
| CCn1cc(C(=O)O)c(=O)c2cc(F)c(N3CCNCC3)cc21 [NORFLOXACIN] | 2 (≈ 6.26 µM) | – | – | 16 (≈ 50.1 µM) | 64 (≈ 200 µM) | 16 (≈ 50.1 µM) | – | – | 4 (≈ 12.5 µM) |
